The text below walks through data of ChEMBL document CHEMBL4196166 (J Med Chem, 2018).

The target of series [1] is Adenosine receptor A2a (Homo sapiens) (UniProt P29274). The experiment in a line: Displacement of [3H]ZM241385 from human wild type adenosine A2A receptor at 10 uM. The procedure, abridged:
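Compounds tested at 10 µM for displacement of 2.5 nM [3H]ZM241385 from human wild-type A2A receptor. Total binding taken without inhibitor. Nonspecific binding defined with 100 µM NECA. At least three independent experiments, each in duplicate. Mean ± SEM.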

The target of series [2] is T1, Epithelial sodium channel subunit gamma (Homo sapiens, UniProt P51170).
T1 sequence (P51170 whole entry): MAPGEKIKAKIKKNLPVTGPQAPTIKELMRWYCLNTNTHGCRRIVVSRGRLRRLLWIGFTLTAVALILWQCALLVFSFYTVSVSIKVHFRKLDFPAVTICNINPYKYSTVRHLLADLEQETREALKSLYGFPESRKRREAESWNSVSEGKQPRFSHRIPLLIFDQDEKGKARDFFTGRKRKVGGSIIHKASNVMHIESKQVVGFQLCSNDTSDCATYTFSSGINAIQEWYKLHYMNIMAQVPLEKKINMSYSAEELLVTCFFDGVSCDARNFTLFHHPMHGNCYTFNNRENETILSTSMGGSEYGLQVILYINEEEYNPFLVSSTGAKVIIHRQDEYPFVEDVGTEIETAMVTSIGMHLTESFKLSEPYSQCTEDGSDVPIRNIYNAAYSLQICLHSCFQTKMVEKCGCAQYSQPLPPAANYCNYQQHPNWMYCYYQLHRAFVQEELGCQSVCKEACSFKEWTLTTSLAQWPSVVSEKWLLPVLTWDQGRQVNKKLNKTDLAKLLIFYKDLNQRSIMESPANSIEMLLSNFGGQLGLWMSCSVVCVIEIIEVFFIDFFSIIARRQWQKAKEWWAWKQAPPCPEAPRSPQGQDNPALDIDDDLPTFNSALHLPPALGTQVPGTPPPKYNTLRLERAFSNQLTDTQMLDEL
The experiment in a line: Inhibition of S-3969-stimulated recombinant human ENaC gamma subunit expressed in HEK293 cells at 10 uM preincubated for 5 mins followed by S-3969 stimulation by FLIPR assay. In kind it is cell-based. The conditions noted are these: hek293, 10 µM. The procedure, abridged: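 HEK-293 cells transfected with human ENaC α, β and γ cDNA together, plated at 20 000 cells/well, incubated overnight at 37 °C. Loaded with membrane-potential red dye for 30 min at 37 °C. Compound preincubated 5 min in HEPES-buffered salt solution (pH 7.4, 0.3% DMSO), then stimulated with 1 µM S-3969, read on FLIPR. Signal normalized to agonist alone (100%) and agonist plus 30 µM benzamil (0%). n = 4 wells.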

The test system of series [3] is Homo sapiens. The experiment in a line: Antimetastatic activity against human PSC xenografted in BALB/c nu/nu mouse co-implanted with human AsPC1 cells assessed as reduction in metastasis lesions in liver at 10 mg/kg/day, ip measured after 28 days post first dose by microscopic analysis. In kind it is functional, organism-based. The procedure, abridged:
(§1)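 Female athymic BALB/c nu/nu mice, 6–8 weeks old. 1×10^6 AsPC-1 and 1×10^6 human pancreatic stellate cells in 50 µL PBS injected into the pancreatic tail. Treatment randomized on day 7 (n = 4/group) for 4 weeks: 10 mg/kg/day ip in 50 mM sodium acetate pH 5.5/10% DMSO/1% Kolliphor HS-15, or gemcitabine 75 mg/kg by oral gavage twice weekly, or vehicle. At kill, liver scored for visible macrometastases, fixed in formalin, and 4 µm sections stained with H&E. Chi-square test.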
(In general: A xenograft is tissue or cells of one species grown in another, often human tumour cells in immunodeficient mice.)

The subject of series [4] is ASPC1. The experiment in a line: Antimetastatic activity against human AsPC1 cells xenografted in BALB/c nu/nu mouse co-implanted with human PSC assessed as reduction in metastasis lesions in liver at 10 mg/kg/day, ip measured after 28 days post first dose by microscopic analysis. In kind it is functional, organism-based. Summed up:
as §1

Series [5] addresses Complement C1s subcomponent (Homo sapiens) (UniProt P09871). The series is described as follows: Inhibition of C1S (unknown origin) at 10 nM to 33.3 uM after 30 mins by gel-based ABPP assay.
Another series deals with Plasminogen (Homo sapiens, UniProt P00747). The series is described as follows: Inhibition of plasmin (unknown origin) at 10 nM to 33.3 uM after 30 mins by gel-based ABPP assay.
In series [6] the target is Lysosomal Pro-X carboxypeptidase (Homo sapiens) (UniProt P42785). The experiment in a line: Inhibition of prolylcarboxypeptidase (unknown origin) at 10 nM to 33.3 uM after 30 mins by gel-based ABPP assay.
Series [7] concerns the target Transmembrane protease serine 11D (Homo sapiens) (UniProt O60235). The series is described as follows: Inhibition of transmembrane protease serine 11D (unknown origin) at 10 nM to 33.3 uM after 30 mins by gel-based ABPP assay.
Series [8] deals with Homo sapiens. The series is described as follows: Antimetastatic activity against human PSC xenografted in BALB/c nu/nu mouse co-implanted with human AsPC1 cells assessed as reduction in metastasis lesions in liver at 10 mg/kg/day, ip measured after 28 days post first dose by haematoxylin and eosin staining-based microscopic analysis. In kind it is functional, organism-based. Summed up: as §1

The subject of series [9] is ASPC1. The experiment in a line: Antimetastatic activity against human AsPC1 cells xenografted in BALB/c nu/nu mouse co-implanted with human PSC assessed as reduction in metastasis lesions in liver at 10 mg/kg/day, ip measured after 28 days post first dose by haematoxylin and eosin staining-based microscopic analysis. In kind it is functional, organism-based. Summed up: as §1

Calls of active or inactive are those of the source. The calls are words filed in the database; no cut-off is given here.

Adenosine receptor A2a (Homo sapiens), sequence (P29274 whole entry): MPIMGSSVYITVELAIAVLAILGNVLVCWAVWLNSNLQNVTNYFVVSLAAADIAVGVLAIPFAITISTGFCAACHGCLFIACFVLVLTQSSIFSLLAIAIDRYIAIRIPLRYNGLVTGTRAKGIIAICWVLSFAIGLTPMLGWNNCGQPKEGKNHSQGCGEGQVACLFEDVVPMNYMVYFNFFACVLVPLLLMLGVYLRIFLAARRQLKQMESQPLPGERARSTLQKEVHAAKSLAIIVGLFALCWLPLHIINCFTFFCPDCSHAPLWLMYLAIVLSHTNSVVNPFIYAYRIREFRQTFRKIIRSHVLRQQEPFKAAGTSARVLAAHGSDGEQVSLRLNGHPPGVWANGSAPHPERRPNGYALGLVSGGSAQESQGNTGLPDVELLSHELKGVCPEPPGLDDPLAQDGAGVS
Transmembrane protease serine 11D (Homo sapiens), sequence (O60235 1-186 limits assumed): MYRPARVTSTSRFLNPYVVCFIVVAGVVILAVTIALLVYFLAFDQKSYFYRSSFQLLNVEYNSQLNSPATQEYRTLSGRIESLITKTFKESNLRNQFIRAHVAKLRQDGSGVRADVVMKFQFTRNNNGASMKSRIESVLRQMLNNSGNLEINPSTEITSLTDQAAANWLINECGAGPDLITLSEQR
Transmembrane protease serine 11D (Homo sapiens), sequence (O60235 187-418 limits assumed): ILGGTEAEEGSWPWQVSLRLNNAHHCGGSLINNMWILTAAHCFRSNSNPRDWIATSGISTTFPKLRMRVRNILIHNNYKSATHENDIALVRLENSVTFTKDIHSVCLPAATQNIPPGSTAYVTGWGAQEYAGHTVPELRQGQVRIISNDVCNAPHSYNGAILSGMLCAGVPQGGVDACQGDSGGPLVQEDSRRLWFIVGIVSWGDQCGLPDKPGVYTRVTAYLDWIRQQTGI
Complement C1s subcomponent (Homo sapiens), sequence (P09871 16-437 limits assumed): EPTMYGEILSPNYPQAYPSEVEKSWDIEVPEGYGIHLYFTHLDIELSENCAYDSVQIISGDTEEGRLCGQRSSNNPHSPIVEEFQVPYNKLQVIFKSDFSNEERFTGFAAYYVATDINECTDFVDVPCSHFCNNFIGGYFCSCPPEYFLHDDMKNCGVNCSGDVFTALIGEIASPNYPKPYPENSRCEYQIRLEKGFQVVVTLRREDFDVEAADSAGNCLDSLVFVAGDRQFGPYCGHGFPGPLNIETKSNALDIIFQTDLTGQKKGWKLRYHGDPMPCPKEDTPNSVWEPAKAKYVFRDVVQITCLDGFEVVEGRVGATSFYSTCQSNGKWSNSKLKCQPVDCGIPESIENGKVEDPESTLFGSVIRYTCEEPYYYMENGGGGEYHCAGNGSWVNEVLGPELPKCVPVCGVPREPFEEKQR
Complement C1s subcomponent (Homo sapiens), sequence (P09871 438-688 limits assumed): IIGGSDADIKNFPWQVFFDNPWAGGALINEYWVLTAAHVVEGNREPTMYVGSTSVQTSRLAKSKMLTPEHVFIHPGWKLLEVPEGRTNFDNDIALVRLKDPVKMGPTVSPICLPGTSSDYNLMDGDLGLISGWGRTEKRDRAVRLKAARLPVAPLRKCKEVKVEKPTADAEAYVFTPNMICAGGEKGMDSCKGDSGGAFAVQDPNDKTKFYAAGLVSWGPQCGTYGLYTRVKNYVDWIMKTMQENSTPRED
Lysosomal Pro-X carboxypeptidase (Homo sapiens), sequence (P42785 whole entry): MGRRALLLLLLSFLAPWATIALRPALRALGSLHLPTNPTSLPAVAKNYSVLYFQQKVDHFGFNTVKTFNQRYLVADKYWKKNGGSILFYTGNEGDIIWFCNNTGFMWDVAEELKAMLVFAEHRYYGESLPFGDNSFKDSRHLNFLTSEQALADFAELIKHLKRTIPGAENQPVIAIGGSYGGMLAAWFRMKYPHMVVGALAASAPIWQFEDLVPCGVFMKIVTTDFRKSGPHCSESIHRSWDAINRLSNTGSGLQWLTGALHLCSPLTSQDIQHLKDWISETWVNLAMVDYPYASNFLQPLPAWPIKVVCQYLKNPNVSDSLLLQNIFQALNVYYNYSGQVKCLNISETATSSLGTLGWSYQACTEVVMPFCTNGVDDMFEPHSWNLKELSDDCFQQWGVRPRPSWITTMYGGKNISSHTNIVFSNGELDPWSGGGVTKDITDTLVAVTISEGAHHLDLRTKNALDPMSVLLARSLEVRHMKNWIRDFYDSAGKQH
Plasminogen, sequence (P00747 97-580 limits assumed): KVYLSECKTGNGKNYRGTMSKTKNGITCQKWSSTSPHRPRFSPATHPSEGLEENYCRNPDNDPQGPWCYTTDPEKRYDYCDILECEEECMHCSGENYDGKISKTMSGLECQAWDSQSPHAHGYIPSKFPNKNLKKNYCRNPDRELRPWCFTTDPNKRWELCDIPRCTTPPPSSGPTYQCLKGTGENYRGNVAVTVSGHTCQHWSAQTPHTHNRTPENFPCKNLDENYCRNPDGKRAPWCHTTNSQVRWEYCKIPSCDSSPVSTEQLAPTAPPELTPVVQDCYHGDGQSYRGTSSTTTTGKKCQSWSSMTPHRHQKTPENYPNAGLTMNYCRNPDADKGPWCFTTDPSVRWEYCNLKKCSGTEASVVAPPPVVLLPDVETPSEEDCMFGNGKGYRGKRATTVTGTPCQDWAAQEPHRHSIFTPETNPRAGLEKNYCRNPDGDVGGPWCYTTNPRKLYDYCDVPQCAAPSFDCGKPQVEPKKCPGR
Plasminogen, sequence (P00747 581-810 limits assumed): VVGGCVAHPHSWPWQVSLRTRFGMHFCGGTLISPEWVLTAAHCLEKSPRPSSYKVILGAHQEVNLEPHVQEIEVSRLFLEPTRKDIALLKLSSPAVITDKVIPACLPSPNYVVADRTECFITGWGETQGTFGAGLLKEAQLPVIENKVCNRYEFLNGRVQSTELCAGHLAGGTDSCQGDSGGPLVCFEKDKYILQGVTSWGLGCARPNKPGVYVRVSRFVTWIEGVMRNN

On to `N=C(N)NC(=O)c1nc(Cl)c(N2CCCCCC2)nc1N` [N,N-HEXAMETHYLENEAMILORIDE], for which the inhibition result in series [1] was “Active”. Also, the “inhibition (INH)” value in series [2] is “Not Active”.
On to `N=C(N)NC(=O)c1nc(-c2cc3ccccc3o2)c(N2CCCCCC2)nc1N`, for which the “inhibition (INH)” value in series [2] is “Not Active”. The outcome with Homo sapiens [3] and in the series with ASPC1 [4] was Active.
Turning to `COc1ncc(-c2nc(C(=O)NC(=N)N)c(N)nc2N2CCCCCC2)cn1`, the inhibition result (in [5]; on Plasminogen; in series [6]; in series [7]) was “Active” each time. Also, the outcome in the series on Homo sapiens [3], in the series with Homo sapiens [8], in the series with ASPC1 [9] and in the series on ASPC1 [4] was Active.
